Experimental findings from ChEMBL document CHEMBL4020840, “Synthesis and Biological Evaluation of Selenium-Containing 4-Anilinoquinazoline Derivatives as Novel Antimitotic Agents” (J Med Chem, 2018) are described below.

The source made the active and inactive calls. The calls are words filed in the database; no cut-off is given here.

As a reminder, the inhibition is how much of the control response was suppressed.

The test system of test [1] is A549. The test is described as follows: Antitumor activity against human A549 cells xenografted in Balb/c mouse assessed as tumor growth inhibition at 2.5 mg/kg, ip treated once in 2 days for 10 days relative to control. It counts as functional. Conditions: read-out: TGI. A digest of the protocol:
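Male BALB/c nude mice, 5 weeks old, 18−20 g. Right flank injected sc with 0.1 mL of 1 × 10⁷ cells/mL log-phase A549 in FBS-free DMEM. At ~100 mm³, randomised into groups of 5 and dosed ip every 2 days; vehicle controls got equal volume. Tumour volume (0.5 × length × width²) and body weight recorded every 2 days.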
For orientation: Xenograft models place foreign cells or tissue in a host animal.

Test [2] relates to A549. The test is described as follows: Antimigratory activity against human A549 cells assessed as suppression of wound healing at 4 nM after 24 hrs by phase contrast microscopic method. It counts as functional, cell-based. A digest of the protocol:
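Scratch wound assay: A549 plated at 5 × 10⁴ cells/dish and grown 24 h before scraping with a 10 μL tip. Medium then swapped to serum-free DMEM containing compound (4 nM) for 24 h. After a PBS wash, wound images taken at 0 and 24 h; at least three independent experiments.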

For test [3], the species on record is Sus scrofa. The test is described as follows: Inhibition of porcine brain tubulin polymerization at 7.5 uM measured every 60 secs for 90 mins by DAPI staining based fluorescence assay relative to control. In a few lines:
(§1)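 Purified tubulin was tested in a kit assay. Final buffer: 80 mM PIPES sesquisodium (pH 6.9), 2.0 mM MgCl₂, 0.5 mM EGTA, 1 mM GTP, 10.2% glycerol. Compound (0.1–10 μM) was prewarmed at 37 °C for 1 min before tubulin was added. DAPI reporter fluorescence (ex 340 / em 410 nm) was read every 60 s for 90 min. Area under the curve gave percent inhibition versus control and the IC50.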

The species named for test [4] is Sus scrofa. The test is described as follows: Inhibition of porcine brain tubulin polymerization measured every 60 secs for 90 mins by DAPI staining based fluorescence assay. In a few lines:
as §1

Test [5] concerns A549. The test is described as follows: Cell cycle arrest in human A549 cells assessed as accumulation at G2/M phase up to 24 hrs by propidium iodide staining based flow cytometry. It counts as functional. In a few lines:
(§2)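 A549 seeded in six-well plates at 3 × 10⁵ cells/well and treated for 12 or 24 h; vehicle 0.01% DMSO. Cells fixed overnight in ice-cold 70% ethanol, treated with RNase A at 37 °C for 30 min, then stained with PI at 4 °C for 30 min. About 10 000 events acquired by flow cytometry at 488 nm; three experiments.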

The test system of test [6] is A549. The test is described as follows: Cell cycle arrest in human A549 cells assessed as decrease in S phase at 4 nM up to 24 hrs by propidium iodide staining based flow cytometry. It counts as functional. A digest of the protocol:
as §2
(A flow cytometer gives signals particle by particle.)

Test [7] relates to A549. The test is described as follows: Induction of apoptosis in human A549 cells assessed as upregulation of Bad level at 2 to 4 nM after 24 to 48 hrs by Western blot method. It counts as functional, cell-based. A digest of the protocol: (§3)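 A549 seeded in 60 mm dishes at 5 × 10⁵ cells and treated for 24 or 48 h. Lysed in RIPA buffer on ice for 30 min and spun at 12 500g. Protein measured by BCA; 40 μg run on 8−12% SDS−PAGE and moved to nitrocellulose. Blocked in 5% milk, primary antibodies at 4 °C overnight, HRP secondary 2 h, ECL detection.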
A general note: Immunoblotting shows a protein as a band on a membrane.

Test [8] relates to A549. The test is described as follows: Induction of apoptosis in human A549 cells assessed as upregulation of Bax level at 2 to 4 nM after 24 to 48 hrs by Western blot method. It counts as functional, cell-based. A digest of the protocol: as §3
Test [9] has as its system A549. The test is described as follows: Cell cycle arrest in human A549 cells assessed as decrease in G1 phase at 4 nM up to 24 hrs by propidium iodide staining based flow cytometry. It counts as functional. A digest of the protocol:
as §2

The test system of test [10] is A549. The test is described as follows: Induction of apoptosis in human A549 cells assessed as downregulation of Bcl2 level at 2 to 4 nM after 24 to 48 hrs by Western blot method. It counts as functional, cell-based. A digest of the protocol:
as §3

For the compound `C[Se]c1ccc(N(C)c2nc(C)nc3ccccc23)cc1F` [listing 1 of 2 here], in test [1], the inhibition in vivo at 2.5 mg/kg is 77.2%.
The same measure, in the same setting: with `C[Se]c1ccc(N(C)c2nc(C)nc3ccccc23)cc1` the figure was 75.7%.
Take `COc1ccc(N(C)c2nc(C)nc3ccccc23)cc1`: the result in [2] was Active. The same compound showed an inhibition in test [3] of 77.6%.
On to `C[Se]c1ccc(N(C)c2nc(C)nc3ccccc23)cc1F` [listing 2 of 2 here], for which the result in test [2] was Active. In addition, the inhibition result in test [4] was “Dose-dependent effect”; in [3], 90.5%. Also, the Activity entry in test [5] is “Dose-dependent effect”.
For `Cc1nc(N(C)c2ccc([Se]C#N)cc2)c2ccccc2n1`, the outcome in [2], in test [6], in test [7], in test [8], in test [9] and in test [10] was Active. Further, in [4], the inhibition result is “Dose-dependent effect”. For the same compound, in [5], the Activity result was “Dose-dependent effect”.
